{"source": "PubChem BioAssay AID504354", "about": "(Broad Institute, 2011)", "experiment": "apoptosis induction in non-primed human MEWO line – cell-based, luminescence, dry powder, set 2, counter-screen for A1 inhibitor project, dose response (AID 504354)", "conditions": "MEWO cells (unprimed), caspase-Glo luminescence, 3 h; at 16 µM; active compounds read high", "method_in_brief": "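Test system: unprimed MEWO cell line expressing A1 / Quantity: 2500 cells/well / Evaluation: caspase activity / Incubation: 3 h compound treatment at 37 °C, 1 h reagent at RT / Doses: compound delivered into wells by pin transfer / Detection: CaspaseGlo luminescence / Buffer or medium: RPMI-1640 growth medium with 10% FBS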", "note": "Unmarked numbers belong to inactive results.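 Rule for the calls: active = curve reaches 10% of the strong reference activator's caspase signal at or below the top valid tested dose; inactive = signal moves in the opposite direction, or the rest.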"}
{"smiles": "C/C1=C/C(=O)O[C@@H]2C[C@@H](CC[C@H](C)/C=C\\CC1)O[C@@](O)(C1CSC(=O)N1)C2", "note": "(stereo partly specified)", "values": [{"measurement": "caspase activation", "value": 2.23, "unit": "%"}]}
